Measured values published in ChEMBL document CHEMBL3351900, “Conjugation of a nonspecific antiviral sapogenin with a specific HIV fusion inhibitor: a promising strategy for discovering new antiviral therapeutics” (J Med Chem, 2014).
Peptide text beside a SMILES is read from it. * marks the point of attachment. X3 = C=C(C)[C@@H]1CC[C@]2(C(=O)O)CC[C@]3(C)[C@H](CC[C@@H]4[C@@]5(C)CC[C@H](OC(=O)CCc6cn(CC(=O)*)nn6)C(C)(C)[C@@H]5CC[C@]43C)[C@@H]12; X5 = C=C(C)[C@@H]1CC[C@]2(C(=O)OCc3cn(CC(=O)*)nn3)CC[C@]3(C)[C@H](CC[C@@H]4[C@@]5(C)CC[C@H](OC(C)=O)C(C)(C)[C@@H]5CC[C@]43C)[C@@H]12; X8 = C[C@H]1[C@H](C)CC[C@]2(C(=O)O)CC[C@]3(C)C(=CC[C@@H]4[C@@]5(C)CC[C@H](OC(=O)CCc6cn(CC(=O)*)nn6)C(C)(C)[C@@H]5CC[C@]43C)[C@H]12; X7 = C[C@H]1[C@H](C)CC[C@]2(C(=O)OCc3cn(CC(=O)*)nn3)CC[C@]3(C)C(=CC[C@@H]4[C@@]5(C)CC[C@H](O)C(C)(C)[C@@H]5CC[C@]43C)[C@H]12; X6 = CC1(C)CC[C@]2(C(=O)O)CC[C@]3(C)C(=CC[C@@H]4[C@@]5(C)CC[C@H](OC(=O)CCc6cn(CC(=O)*)nn6)C(C)(C)[C@@H]5CC[C@]43C)[C@@H]2C1; X10 = CC1(C)CC[C@]2(C(=O)OCc3cn(CC(=O)*)nn3)CC[C@]3(C)C(=CC[C@@H]4[C@@]5(C)CC[C@H](O)C(C)(C)[C@@H]5CC[C@]43C)[C@@H]2C1; βAla = NCCC(=O)O

Experiments:
[1] = system: Human immunodeficiency virus 1; assay: Antiviral activity against HIV1 3B infected in human MT2 cells assessed as inhibition of viral p24 antigen production by ELISA; format: functional, organism-based; details: Human immunodeficiency virus 1, 3B
In short: (§1)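 MT-2 cells (1 × 10⁴) infected with 100 TCID₅₀ virus with or without peptides at graded concentrations. Culture supernatants collected on day 4 postinfection; p24 antigen quantified by ELISA. Percent inhibition and EC₅₀ calculated; tested in triplicate, mean ± standard deviation.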

[2] = Cytotoxicity against human MT2 cells after 4 days by XTT assay; format: cell-based
In short: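 MT-2 cells (5 × 10⁵/mL) mixed with equal volumes of graded conjugate concentrations and held at 37 °C for 4 days. XTT (1 mg/mL) with 0.02 μM phenazine methosulfate added for 4 h, then A450 read. CC50 calculated from the dose–response.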

[3] = system: Human immunodeficiency virus 1; assay: Antiviral activity against HIV1 BaL infected in human […] cells assessed as inhibition of viral replication; format: functional, organism-based; details: Human immunodeficiency virus 1, BaL; in short: as §1
[4] = Selectivity index, ratio of CC50 for human MT2 cells to EC50 for HIV1 3B infected in human MT2 cells; format: toxicity, cell-based; details: read-out: Ratio CC50/EC50
[5] = molecular target: GP41 (Human immunodeficiency virus 1) (UniProt Q76270); assay: Ratio of EC50 for HIV1 gp41-induced cell-cell fusion between viral envelope expressing human HL2/3 cells to CD4/CCR5 receptor expressing TZM-bl cells with wash out to EC50 for HIV1 gp41-induced cell-cell fusion between viral envelope expressing human HL2/3 cells to CD4/CCR5 receptor expressing TZM-bl cells; format: cell-based
In short: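 Peptides preincubated with TZM-bl cells at 37 °C for 1 h, with or without washing away unbound peptide. EC50 compared between washed and unwashed cells, giving the n-fold change. Triplicates, mean ± SD.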

SMILES	EC50 [1] [nM]	CC50 at 96 h [2] [nM]	EC50 [3] [nM]	selectivity ratio [4]	Ratio EC50 [5]
C=C(C)[C@@H]1CC[C@]2(C(=O)O)CC[C@]3(C)[C@H](CC[C@@H]4[C@@]5(C)CC[C@H](OC(=O)CCc6cn(CC(=O)NCCC(=O)N[C@@H](CC(N)=O)C(=O)N[C@@H](CC(N)=O)C(=O)N[C@@H](Cc7ccc(O)cc7)C(=O)N[C@H](C(=O)N[C@@H](CO)C(=O)N[C@@H](CC(C)C)C(=O)N[C@H](C(=O)N[C@@H](Cc7cnc[nH]7)C(=O)N[C@@H](CO)C(=O)N[C@@H](CC(C)C)C(=O)N[C@H](C(=O)N[C@@H](CCC(=O)O)C(=O)N[C@@H](CCC(=O)O)C(=O)N[C@@H](CO)C(=O)N[C@@H](CCC(N)=O)C(=O)N[C@@H](CC(N)=O)C(=O)N[C@@H](CCC(N)=O)C(=O)N[C@@H](CCC(N)=O)C(=O)N[C@@H](CCC(=O)O)C(=O)N[C@@H](CCCCN)C(=O)N[C@@H](CC(N)=O)C(=O)N[C@@H](CCC(=O)O)C(=O)N[C@@H](CCC(N)=O)C(=O)N[C@@H](CCC(=O)O)C(=O)N[C@@H](CC(C)C)C(=O)N[C@@H](CC(C)C)C(N)=O)[C@@H](C)CC)[C@@H](C)CC)[C@@H](C)O)nn6)C(C)(C)[C@@H]5CC[C@]43C)[C@@H]12 ({X3-βAla}-NNYTSLIHSLIEESQNQQEKNEQELL-NH2)	133	> 25000	98	> 187	> 85
C=C(C)[C@@H]1CC[C@]2(C(=O)OCc3cn(CC(=O)NCCC(=O)N[C@@H](CC(N)=O)C(=O)N[C@@H](CC(N)=O)C(=O)N[C@@H](Cc4ccc(O)cc4)C(=O)N[C@H](C(=O)N[C@@H](CO)C(=O)N[C@@H](CC(C)C)C(=O)N[C@H](C(=O)N[C@@H](Cc4cnc[nH]4)C(=O)N[C@@H](CO)C(=O)N[C@@H](CC(C)C)C(=O)N[C@H](C(=O)N[C@@H](CCC(=O)O)C(=O)N[C@@H](CCC(=O)O)C(=O)N[C@@H](CO)C(=O)N[C@@H](CCC(N)=O)C(=O)N[C@@H](CC(N)=O)C(=O)N[C@@H](CCC(N)=O)C(=O)N[C@@H](CCC(N)=O)C(=O)N[C@@H](CCC(=O)O)C(=O)N[C@@H](CCCCN)C(=O)N[C@@H](CC(N)=O)C(=O)N[C@@H](CCC(=O)O)C(=O)N[C@@H](CCC(N)=O)C(=O)N[C@@H](CCC(=O)O)C(=O)N[C@@H](CC(C)C)C(=O)N[C@@H](CC(C)C)C(N)=O)[C@@H](C)CC)[C@@H](C)CC)[C@@H](C)O)nn3)CC[C@]3(C)[C@H](CC[C@@H]4[C@@]5(C)CC[C@H](OC(C)=O)C(C)(C)[C@@H]5CC[C@]43C)[C@@H]12 ({X5-βAla}-NNYTSLIHSLIEESQNQQEKNEQELL-NH2)	501	> 25000	99	> 52	
CC[C@H](C)[C@H](NC(=O)[C@H](CC(C)C)NC(=O)[C@H](CO)NC(=O)[C@H](Cc1cnc[nH]1)NC(=O)[C@@H](NC(=O)[C@H](CC(C)C)NC(=O)[C@H](CO)NC(=O)[C@@H](NC(=O)[C@H](Cc1ccc(O)cc1)NC(=O)[C@H](CC(N)=O)NC(=O)[C@H](CC(N)=O)NC(=O)CCNC(=O)Cn1cc(CCC(=O)O[C@H]2CC[C@]3(C)[C@H]4CC=C5[C@@H]6CC(C)(C)CC[C@]6(C(=O)O)CC[C@@]5(C)[C@]4(C)CC[C@H]3C2(C)C)nn1)[C@@H](C)O)[C@@H](C)CC)C(=O)N[C@@H](CCC(=O)O)C(=O)N[C@@H](CCC(=O)O)C(=O)N[C@@H](CO)C(=O)N[C@@H](CCC(N)=O)C(=O)N[C@@H](CC(N)=O)C(=O)N[C@@H](CCC(N)=O)C(=O)N[C@@H](CCC(N)=O)C(=O)N[C@@H](CCC(=O)O)C(=O)N[C@@H](CCCCN)C(=O)N[C@@H](CC(N)=O)C(=O)N[C@@H](CCC(=O)O)C(=O)N[C@@H](CCC(N)=O)C(=O)N[C@@H](CCC(=O)O)C(=O)N[C@@H](CC(C)C)C(=O)N[C@@H](CC(C)C)C(N)=O ({X6-βAla}-NNYTSLIHSLIEESQNQQEKNEQELL-NH2)	94	> 25000	150	> 266	
CC[C@H](C)[C@H](NC(=O)[C@H](CC(C)C)NC(=O)[C@H](CO)NC(=O)[C@H](Cc1cnc[nH]1)NC(=O)[C@@H](NC(=O)[C@H](CC(C)C)NC(=O)[C@H](CO)NC(=O)[C@@H](NC(=O)[C@H](Cc1ccc(O)cc1)NC(=O)[C@H](CC(N)=O)NC(=O)[C@H](CC(N)=O)NC(=O)CCNC(=O)Cn1cc(COC(=O)[C@]23CC[C@@H](C)[C@H](C)[C@H]2C2=CC[C@@H]4[C@@]5(C)CC[C@H](O)C(C)(C)[C@@H]5CC[C@@]4(C)[C@]2(C)CC3)nn1)[C@@H](C)O)[C@@H](C)CC)C(=O)N[C@@H](CCC(=O)O)C(=O)N[C@@H](CCC(=O)O)C(=O)N[C@@H](CO)C(=O)N[C@@H](CCC(N)=O)C(=O)N[C@@H](CC(N)=O)C(=O)N[C@@H](CCC(N)=O)C(=O)N[C@@H](CCC(N)=O)C(=O)N[C@@H](CCC(=O)O)C(=O)N[C@@H](CCCCN)C(=O)N[C@@H](CC(N)=O)C(=O)N[C@@H](CCC(=O)O)C(=O)N[C@@H](CCC(N)=O)C(=O)N[C@@H](CCC(=O)O)C(=O)N[C@@H](CC(C)C)C(=O)N[C@@H](CC(C)C)C(N)=O ({X7-βAla}-NNYTSLIHSLIEESQNQQEKNEQELL-NH2)	565	> 25000	288	> 44	
CC[C@H](C)[C@H](NC(=O)[C@H](CC(C)C)NC(=O)[C@H](CO)NC(=O)[C@H](Cc1cnc[nH]1)NC(=O)[C@@H](NC(=O)[C@H](CC(C)C)NC(=O)[C@H](CO)NC(=O)[C@@H](NC(=O)[C@H](Cc1ccc(O)cc1)NC(=O)[C@H](CC(N)=O)NC(=O)[C@H](CC(N)=O)NC(=O)CCNC(=O)Cn1cc(CCC(=O)O[C@H]2CC[C@]3(C)[C@H]4CC=C5[C@@H]6[C@@H](C)[C@H](C)CC[C@]6(C(=O)O)CC[C@@]5(C)[C@]4(C)CC[C@H]3C2(C)C)nn1)[C@@H](C)O)[C@@H](C)CC)C(=O)N[C@@H](CCC(=O)O)C(=O)N[C@@H](CCC(=O)O)C(=O)N[C@@H](CO)C(=O)N[C@@H](CCC(N)=O)C(=O)N[C@@H](CC(N)=O)C(=O)N[C@@H](CCC(N)=O)C(=O)N[C@@H](CCC(N)=O)C(=O)N[C@@H](CCC(=O)O)C(=O)N[C@@H](CCCCN)C(=O)N[C@@H](CC(N)=O)C(=O)N[C@@H](CCC(=O)O)C(=O)N[C@@H](CCC(N)=O)C(=O)N[C@@H](CCC(=O)O)C(=O)N[C@@H](CC(C)C)C(=O)N[C@@H](CC(C)C)C(N)=O ({X8-βAla}-NNYTSLIHSLIEESQNQQEKNEQELL-NH2)	387	> 25000	113	> 64	
CC[C@H](C)[C@H](NC(=O)[C@H](CC(C)C)NC(=O)[C@H](CO)NC(=O)[C@H](Cc1cnc[nH]1)NC(=O)[C@@H](NC(=O)[C@H](CC(C)C)NC(=O)[C@H](CO)NC(=O)[C@@H](NC(=O)[C@H](Cc1ccc(O)cc1)NC(=O)[C@H](CC(N)=O)NC(=O)[C@H](CC(N)=O)NC(=O)CCNC(=O)Cn1cc(COC(=O)[C@]23CCC(C)(C)C[C@H]2C2=CC[C@@H]4[C@@]5(C)CC[C@H](O)C(C)(C)[C@@H]5CC[C@@]4(C)[C@]2(C)CC3)nn1)[C@@H](C)O)[C@@H](C)CC)C(=O)N[C@@H](CCC(=O)O)C(=O)N[C@@H](CCC(=O)O)C(=O)N[C@@H](CO)C(=O)N[C@@H](CCC(N)=O)C(=O)N[C@@H](CC(N)=O)C(=O)N[C@@H](CCC(N)=O)C(=O)N[C@@H](CCC(N)=O)C(=O)N[C@@H](CCC(=O)O)C(=O)N[C@@H](CCCCN)C(=O)N[C@@H](CC(N)=O)C(=O)N[C@@H](CCC(=O)O)C(=O)N[C@@H](CCC(N)=O)C(=O)N[C@@H](CCC(=O)O)C(=O)N[C@@H](CC(C)C)C(=O)N[C@@H](CC(C)C)C(N)=O ({X10-βAla}-NNYTSLIHSLIEESQNQQEKNEQELL-NH2)	369	> 25000	498	> 68	
